In the M2OR odorant receptor database:

Legend:
Conditions in all cases: stereoisomer not certain
OR2C1 [1] = test system: OR2C1
Outline: (§1)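 Values were gathered from published papers (main text and supplementary material), with extra details requested from the original authors when needed, and checked for typos and inconsistencies. Each receptor–molecule pair is called responsive (active) if the original authors judged the measured signal statistically different from baseline, and non-responsive (inactive) otherwise. Assay methods varied by source, often transient mammalian cell-line luciferase assays. Recorded details include cell line, G-protein, co-transfected protein and tags.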
Target sequence in this assay (as listed by the source): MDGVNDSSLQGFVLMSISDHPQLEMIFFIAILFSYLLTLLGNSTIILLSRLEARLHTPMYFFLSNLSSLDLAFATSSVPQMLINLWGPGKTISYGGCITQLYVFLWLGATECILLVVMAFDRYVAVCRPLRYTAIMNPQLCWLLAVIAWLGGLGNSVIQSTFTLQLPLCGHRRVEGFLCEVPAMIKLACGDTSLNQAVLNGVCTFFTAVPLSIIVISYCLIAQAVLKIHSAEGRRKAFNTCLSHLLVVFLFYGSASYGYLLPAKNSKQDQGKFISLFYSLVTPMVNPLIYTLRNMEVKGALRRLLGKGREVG

OR2C1 [2] = test system: OR2C1; remark: listed apart in the source
Outline: as §1
Target sequence in this assay (as listed by the source): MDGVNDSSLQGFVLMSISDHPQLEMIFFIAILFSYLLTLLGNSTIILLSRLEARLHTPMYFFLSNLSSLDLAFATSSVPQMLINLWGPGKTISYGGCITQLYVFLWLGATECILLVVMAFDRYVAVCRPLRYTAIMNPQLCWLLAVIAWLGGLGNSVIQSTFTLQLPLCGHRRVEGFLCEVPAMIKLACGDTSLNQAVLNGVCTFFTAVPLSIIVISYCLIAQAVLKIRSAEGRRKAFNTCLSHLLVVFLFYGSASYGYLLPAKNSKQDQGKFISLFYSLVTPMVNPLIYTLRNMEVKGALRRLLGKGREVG

OR2F1 = test system: OR2F1
Outline: as §1

Sequence of OR2F1 (as listed by the source): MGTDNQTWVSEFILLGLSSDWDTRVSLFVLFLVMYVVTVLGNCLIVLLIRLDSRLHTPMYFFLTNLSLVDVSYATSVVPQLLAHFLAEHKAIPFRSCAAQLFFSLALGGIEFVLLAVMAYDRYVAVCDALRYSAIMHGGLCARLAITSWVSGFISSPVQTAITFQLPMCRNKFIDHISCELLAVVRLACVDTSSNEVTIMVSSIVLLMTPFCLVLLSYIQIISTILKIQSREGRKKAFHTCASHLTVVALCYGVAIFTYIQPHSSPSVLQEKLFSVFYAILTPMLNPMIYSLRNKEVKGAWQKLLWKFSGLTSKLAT

Compound	odorant receptor agonist call (OR2C1 [1])	odorant receptor agonist call (OR2C1 [2])	odorant receptor agonist call (OR2F1)
CCCCCCCCS	active	active	
O=C([O-])C[SH2+]			inactive
